Test results from ChEMBL document CHEMBL1133719, “Synthesis and preliminary biological evaluations of CC-1065 analogues: effects of different linkers and terminal amides on biological activity” (J Med Chem, 2000).

Key:
Mus musculus [1] = species: Mus musculus; experiment: Hematological effects in female CDF1 mice, in red blood cells; assay type: functional
Outline: (§1)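 Non-tumor-bearing female CDF1 mice, 10 per group. Drugs were dissolved in DMSO, diluted in 30% DMSO/0.5% glucose, and given as a single ip dose on day 1 (doses per kg). Blood was sampled on day 27 for WBC, platelet, RBC and MCHC counts. Values are medians of 10 mice.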

Mus musculus [2] = species: Mus musculus; experiment: (§2) Hematological effects in female CDF1 mice at the dose of 30 mg, in white blood cells; assay type: functional; outline: as §1
Mus musculus [3] = species: Mus musculus; experiment: Mean corpuscular hemoglobin concentration (MCHC); assay type: functional
Outline: (§3)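 Non-tumour-bearing female CDF1 mice, 10 per group. Drug was dissolved in DMSO, diluted in 30% DMSO/0.5% glucose, and given as a single ip dose on day 1. Blood was sampled on day 27 for WBC, platelet, RBC and MCHC measurements. Values are medians of 10 mice, with saline or vehicle controls.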

Mus musculus [4] = species: Mus musculus; experiment: Hematological effects in female CDF1 mice, in platelets; assay type: functional; outline: as §1
Mus musculus [5] = species: Mus musculus; experiment: Hematological effects in female CDF1 mice at the dose of 30mg, in red blood cells; assay type: functional; outline: as §3
Mus musculus [6] = species: Mus musculus; experiment: Hematological effects in female CDF1 mice at the dose of 30 mg, in platelet cells; assay type: functional; outline: as §3
Mus musculus [7] = species: Mus musculus; experiment: Antitumor activity in mice bearing L1210 leukemia at a dose of 30 ug / kg; assay type: functional
Outline: (§4)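 Female CDF1 mice, 10 per group, got 100 L1210 cells ip on day 0. Drug in DMSO was diluted with 30% DMSO in 0.5% glucose and dosed ip on days 1, 5 and 9. Long-term (60-day) survivors are given as percent of the group.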

[8] = Minimal drug concentration necessary to inhibit incorporation of [3H]thymidine in U937 Leukemia cells; assay type: functional, cell-based, Homo sapiens
L1210 [9] = experiment: Antitumor activity was tested in BDF1 male mice bearing L1210 Leukemia, at the dose of 25 ug/kg; survivors for 30 days was reported; assay type: functional, Mus musculus
Outline: (§5)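 Male BDF1 mice, 4-6 weeks old, 6 per group, were given 10⁵ L1210 cells ip on day 0. Drug in DMF was diluted in 30% DMSO/0.5% glucose and given ip on days 1, 5 and 9. %ILS = (T/C − 1) × 100 on median survival of dying animals only; 30-day survivors noted separately. Group weight change was taken from day 0 to the lowest-weight day.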

Mus musculus [10] = experiment: Hematological effects in female CDF1 mice at the dose of 50ug/Kg, in white blood cells; assay type: functional; outline: as §3
Mus musculus [11] = experiment: Anti tumor activity was tested in mice and percent increase of life span at a dose of 42 ug/kg; assay type: functional; outline: as §5
[12] = Hematological effects in female CDF1 mice RBCs at the dose of 50ug/Kg, in red blood cells; assay type: functional, Mus musculus, Erythrocyte; outline: as §3
L1210 [13] = experiment: Antitumor activity in mice bearing L1210 Leukemia at the dose of 30 ug/kg; survivors for 30 days was reported; assay type: functional, Mus musculus
L1210 [14] = experiment: Antitumor activity was tested in BDF1 male mice bearing L1210 Leukemia, at the dose of 70 ug/kg; activity expressed as 30-day survivors; assay type: functional, Mus musculus; outline: as §5
Mus musculus [15] = experiment: Antitumor activity was tested in mice and percent increase of life span at a dose of 25 ug/kg was reported; assay type: functional
[16] = Hematological effects in female CDF1 mice platelet cells at the dose of 50ug/Kg, in platelets; assay type: functional, Mus musculus; outline: as §3
L1210 [17] = experiment: Antitumor activity was tested in mice (bearing L1210 leukemia) and body weight change between days 0 and days 12 (when the animal weight was the lowest) was estimated at a dose of 25 ug/kg; assay type: functional, Mus musculus; outline: as §5
L1210 [18] = experiment: Antitumor activity was tested in Mice (bearing L1210 leukemia) and body weight change between days 0 and days 12 (when the animal weight was the lowest) was estimated at a dose of 70 ug/kg; assay type: functional, Mus musculus; outline: as §5
[19] = Compound was administered to non-tumor bearing female CDF1 mice to estimate Mean corpuscular hemoglobin concentration (MCHC); assay type: functional, Mus musculus
Outline: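 Non-tumor-bearing female CDF1 mice, 10 per group, received one ip dose on day 1 (DMSO stock diluted in 30% DMSO/0.5% glucose). Blood was sampled on day 27 for hematology, including MCHC; values are medians of 10 mice.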

L1210 [20] = experiment: Antitumor activity was tested in BDF1 male mice bearing L1210 Leukemia, at the dose of 42 ug/kg; survivors for 30 days was reported; assay type: functional, Mus musculus; outline: as §5
Mus musculus [21] = experiment: Anti tumor activity was tested in mice and percent increase of life span at a dose of 70 ug/kg; assay type: functional; outline: as §5
L1210 [22] = experiment: Antitumor activity was tested in Mice (bearing L1210 leukemia) and body weight change between days 0 and days 12 (when the animal weight was the lowest) was estimated at a dose of 42 ug/kg; assay type: functional, Mus musculus; outline: as §5
Mus musculus [23] = experiment: Antitumor activity in female CDF1 mice bearing L1210 Leukemia at the dose of 30 ug/kg and survivors (60-day) was expressed; assay type: functional; outline: as §4
Mus musculus [24] = species: Mus musculus; experiment: (§6) Hematological effects in female CDF1 mice at the dose of […], in red blood cells; assay type: functional; outline: as §1
Mus musculus [25] = species: Mus musculus; experiment: Hematological effects in female CDF1 mice at the dose of […], in platelets; assay type: functional; outline: as §1
Mus musculus [26] = species: Mus musculus; experiment: as §2; assay type: functional; outline: as §3; remark: listed apart in the source
Mus musculus [27] = species: Mus musculus; experiment: Antitumor activity in mice bearing B16BL6 melanoma at a dose of 10(ug/mL); survivors for 90 days was reported; assay type: functional
Outline: (§7)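 B16BL6 cells were cultured as monolayers, and 10⁶ cells were injected ip on day 0 into female BDF1 mice (4-6 weeks, 8 per group). Drug in dimethylacetamide was diluted in DMA/Cremophor/water (1:5:44) and 0.1 mL given ip on days 1, 5 and 9. %ILS came from median survival of dying animals; 90-day survivors were counted; mean weight change covered days 1-10.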

Mus musculus [28] = species: Mus musculus; experiment: Antitumor activity in mice bearing B16BL6 melanoma at a dose of 5(ug/mL); survivors for 90 days was reported; assay type: functional; outline: as §7
Mus musculus [29] = species: Mus musculus; experiment: Mean body weight change between days 1 and 10; assay type: functional
Outline: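 Female BDF1 mice (4-6 weeks old, 8 per group) were inoculated ip with 10⁶ B16BL6 melanoma cells on day 0. Drugs in dimethylacetamide were diluted in DMA:Cremophor:water (1:5:44) and given ip at 0.1 mL on days 1, 5 and 9 (doses per kg). Read-outs were %ILS = (T/C − 1) × 100 on median survival of dying animals only, mean body weight change from day 1 to day 10 (g/mouse), and 90-day survivors.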

Mus musculus [30] = species: Mus musculus; experiment: as §6
Mus musculus [31] = species: Mus musculus; experiment: animal or person

SMILES: C[S+](C)[O-].OC[C@H]1O[C@H](O)[C@H](O)[C@@H](O)[C@@H]1O
- RBC (Mus musculus [1]): 8.5 10e6 ul-1
- WBC (Mus musculus [2]): 12.85 10e3 ul-1
- MCHC (Mus musculus [3]): 34.45 g/dL
- Platelet (Mus musculus [4]): 1.16 10e6 ul-1

SMILES: CS(=O)(=O)OCCCCOS(C)(=O)=O [BUSULFAN]
- RBC (Mus musculus [5]): 8.45 10e6 ul-1
- Platelet (Mus musculus [6]): 0.71 10e6 ul-1
- WBC (Mus musculus [2]): 7 10e3 ul-1

SMILES: O=c1[nH]cc(F)c(=O)[nH]1 [FLUOROURACIL]
- RBC (Mus musculus [5]): 8.82 10e6 ul-1
- Platelet (Mus musculus [6]): 1.24 10e6 ul-1
- WBC (Mus musculus [2]): 12.4 10e3 ul-1
- MCHC (Mus musculus [3]): 35.4 g/dL

SMILES: CCCC(=O)Nc1ccc2oc(C(=O)Nc3ccc4[nH]c(C(=O)N5CC(CCl)c6c5cc(O)c5ccccc65)cc4c3)cc2c1 (configuration not stated)
- Survivors (Mus musculus [7]): 20%
- IC50 [8]: 0.008 nM

SMILES: CC(=O)Nc1ccc2oc(C(=O)Nc3ccc4[nH]c(C(=O)N5CC6CC67C5=CC(=O)c5ccccc57)cc4c3)cc2c1 (configuration not stated)
- No. of survivors (L1210 [9]): 0
- WBC (Mus musculus [10]): 13.95 10e3 ul-1
- ILS at 0.042 mg/kg (Mus musculus [11]): 80%
- RBC [12]: 7.81 10e6 ul-1
- No. of survivors (L1210 [13]): 60
- No. of survivors (L1210 [14]): 0
- ILS at 0.025 mg/kg (Mus musculus [15]): 53%
- IC50 [8]: 0.2 nM
- Platelet [16]: 1.01 10e6 ul-1
- Weight change (L1210 [17]): 23%
- Weight change (L1210 [18]): -15%
- MCHC [19]: 35.5 g/dL
- No. of survivors (L1210 [20]): 1
- ILS at 0.07 mg/kg (Mus musculus [21]): 93%
- Weight change (L1210 [22]): 18%

SMILES: CC(=O)Nc1ccc2[nH]c(/C=C/C(=O)N3CC(CCl)c4c3cc(O)c3ccccc43)cc2c1 (configuration not stated)
- IC50 [8]: 0.9 nM

SMILES: CC(=O)O[C@H]1C(=O)[C@@]2(C)[C@H]([C@H](OC(=O)c3ccccc3)[C@]3(O)C[C@H](OC(=O)[C@H](O)[C@@H](NC(=O)c4ccccc4)c4ccccc4)C(C)=C1C3(C)C)[C@]1(OC(C)=O)CO[C@@H]1C[C@@H]2O [PACLITAXEL]
- Survivors (Mus musculus [23]): 0%
- RBC (Mus musculus [24]): 8.33 10e6 ul-1
- Platelet (Mus musculus [25]): 1.04 10e6 ul-1
- WBC (Mus musculus [26]): 13.4 10e3 ul-1
- MCHC (Mus musculus [3]): 36.5 g/dL

SMILES: CC(=O)Nc1ccc2[nH]c(C(=O)N3CC(CCl)c4c3cc(O)c3ccccc43)cc2c1 (configuration not stated)
- IC50 [8]: 3 nM

SMILES: CC(=O)Nc1ccc2oc(C(=O)Nc3ccc4[nH]c(C(=O)N5CC(CCl)c6c5cc(O)c5ccccc65)cc4c3)cc2c1 (configuration not stated)
- IC50 [8]: 0.4 nM

SMILES: COc1cccc2c1C(=O)c1c(O)c3c(c(O)c1C2=O)C[C@@](O)(C(=O)CO)C[C@@H]3O[C@H]1C[C@H](N)[C@H](O)[C@H](C)O1 [DOXORUBICIN]
- No. of survivors (Mus musculus [27]): 2
- No. of survivors (Mus musculus [28]): 0
- Weight (Mus musculus [29]): 0.5 g

SMILES: O=P1(N(CCCl)CCCl)NCCCO1 (configuration not stated) [CYCLOPHOSPHAMIDE ANHYDROUS]
- RBC (Mus musculus [30]): 7.67 10e6 ul-1
- WBC (Mus musculus [26]): 11.22 10e3 ul-1
- ILS at 0.125 mg/kg (Mus musculus [31]): 173%
